Screens as filed in PubChem.
Compounds with a hit are over-represented: about 12% of the library has one in this group of screens.
Dynein transport = inhibitors of GR-EGFP nuclear translocation, primary screen, dynein cargo transport inhibitor project, imaging, high-content, 3617.4 mouse cells; 220,000 tested, 0.47% active; z-score, hits read low; test concentration mostly 20 µM; stimulated with dexamethasone, 1 µM; stronger effect = lower value;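 active = plate z-score of nuclear minus cytoplasmic receptor signal below a set negative limit, without overly bright fluorescence or cell loss, cut at about -3.5 in these data, passing the limit was not always enough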;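 note: z-score of nuclear minus cytoplasmic ring GR-EGFP intensity difference per well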
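Medium: Induction medium lacking tetracycline, stripped serum | Probe or stimulus: 1.0 µM final dexamethasone stimulus | Schedule: 48 h induction, then 1 h compound, then 30 min agonist, 37 °C | Signal: Automated 10x imaging of fixed Hoechst-stained cells | Evaluation: Per-cell GR-EGFP intensity, nucleus versus surrounding cytoplasmic ring, well-averaged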
Autophagy HCS = autophagy modulators in MEF cells, primary screen, imaging, high-content, MEF GFP-LC3. calls only at 10 µM (by protocol). AID 463193, 2010. MEF GFP-LC3 puncta imaging; test concentration mostly 10 µM. 190,000 tested, 0.98% active;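 active = percentage of spot-positive cells more than 3 SD above its plate mean, without a fluorescence outlier flag or 80% toxicity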;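 note: spot-positive cell cutoff set from DMSO-treated cells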
bCat nuc transl = modulators of beta-catenin nuclear translocation, primary screen, imaging, HeLa cells, immunofluorescence, high-content; nuclear translocation activity, % at 5 µM; 190,000 tested, 0.3% active; AID 1665, 2009;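 active = nuclear translocation activity above 50% at 5 µM, with a well cell count of 50 or more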;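 note: per-cell ratio of nuclear to cytoplasmic median beta-catenin stain intensity; plate controls were DMSO negative control for no effect and GSK-3 inhibitor IX positive control for full effect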
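Signal – beta-catenin immunofluorescence imaging with DAPI · Test system – human HeLa cell line · Dosing – 5 µM primary single dose, 0.1% DMSO, 0.02–20 µM confirmation series · Measure – % activation, nuclear-to-cytoplasmic median beta-catenin signal ratio per cell · Incubation – 24 h compound exposure at 37°C, 5% CO2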
MT stabilizer = microtubule stabilizers in HeLa cells, primary screen, imaging, high-content imaging; % tubulin-high responders, % at 10 µM; HeLa tubulin immunostaining HCS, 24 h; share of cells brighter than vehicle mean+2SD; AID 2205, 2009; 200,000 tested, 0.83% active;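 active = plate Z-score above 3 for both tubulin-high and condensed-nucleus cell shares, with cell loss under 80%, at 10 µM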;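 note: anti alpha tubulin signal scored within the nucleus-defined area of each cell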
Lmaj promast = Leishmania major promastigote growth inhibition, primary screen | inhibition, % at 10 µM | Leishmania major promastigotes, resazurin fluorescence viability | 200,000 tested, 9% active; in the data active = inhibition above about 50%;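 note: promastigotes grown with compound for 44 hours at 28 °C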
CHOP inhibitor = inhibitors of CHOP promoter induction, primary screen, cell-based, unfolded protein response, luciferase reporter. 220,000 tested, 3.8% active. inhibition, % at 10 µM. CHO-K1 CHOP-promoter luciferase, tunicamycin-induced, 15-18 h. AID 2732, 2010;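 active = compounds that reduced the stress-induced luciferase reporter signal by more than about 70% of percent inhibition, limit read from the data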;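 note: 0% = tunicamycin plus vehicle and 100% = wells without tunicamycin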
Starred values were filed as active, the others as inactive; i = inactive; ? = inconclusive; / = no result shown.

SMILES | Dynein transport | Autophagy HCS | bCat nuc transl | MT stabilizer | Lmaj promast | CHOP inhibitor
COc1ccc2[nH]c(C)c(CCN(Cc3cccs3)C(=S)Nc3cccc(F)c3)c2c1 | 0.32 | i | 2 | 2 | 50* | 70
O=[N+]([O-])c1ccc2c(c1)S(=O)c1ccccc1-2 (stereo not given) | 0.37 | / | 0 | / | / | -2
Cc1c(NC(=O)COC(=O)c2cc(-c3ccc(-c4ccccc4)cc3)nc3ccccc23)c(=O)n(-c2ccccc2)n1C | 0.71 | i | 3 | 4 | -4 | -9
CC(C)C(=O)N=C1SC2CS(=O)(=O)CC2N1Cc1ccccc1 (stereo not given) | 1 | i | -3 | 3 | 52* | 25
Cc1cc(/C=N/n2cnnc2)c(C)n1-c1cc(Cl)ccc1Cl | 0.61 | i | 5 | 3 | 28 | 39
CC(C)c1ccc2c(c1)C(c1ccc(N3CCOCC3)cc1)=NNC(c1cccs1)=N2 | -1.7 | i | 4 | 2 | 83* | 15
C/C(=N\Nc1nc(-c2ccccc2)cs1)c1cccs1 | -0.52 | i | 3 | 1 | 79* | 57
CCCCSc1nc(C)cc(C)c1S(=O)(=O)c1ccccc1C | -0.21 | i | / | 2 | 84* | 44
CSc1cccc(CN2CCC(CO)(Cc3ccccc3)CC2)c1 | -0.84 | i | 2 | 1 | 88* | 18
Cc1ccc(S(=O)(=O)N2CCN(C(C)CC(=O)O)CC2)cc1 (stereo not given) | 0.83 | i | -5 | 3 | 0 | 16
COc1ccc(/C=N\NC(=O)COc2ccccc2Cl)cc1Cn1nc(C)cc1C | 0.2 | i | -2 | 2 | 3 | 81*
COCCCNCCOc1cc(C(C)C)ccc1C | -0.43 | i | 0 | 3 | 91* | 15
O=C1/C(=C\c2ccc(O)c(O)c2)C(c2ccccc2)=NN1c1ccccc1 | 0.4 | i | 0 | 8 | 99* | 30
COc1cc(CNC(C)(C)CO)cc(Br)c1OCc1ccc(Cl)cc1Cl | 3.9 | i | ? | 5 | 100* | 27
O=C1CCCN1CCCNS(=O)(=O)c1ccc(Br)cc1 | 1.5 | i | -2 | 3 | 2 | 20
CN(C(=O)c1ccc2c(c1)C(=O)N(CCC1=CCCCC1)C2=O)C1CCCCC1 | 1.4 | i | / | 4 | 11 | 99*
O=c1c2sccc2nc(SCc2cc(=O)n3cc(Br)ccc3n2)n1Cc1ccccn1 | 1.5 | i | 1 | 1 | 55* | 33
CCCc1nnc(NC(=O)CCCN2C(=O)c3ccccc3C2=O)s1 | 0.37 | i | / | 4 | -2 | 5
O=C(NNC(=O)c1ccc(-c2ccccc2)cc1)c1ccccc1 | -1.6 | i | -2 | 7 | -5 | 81*
CSc1ccc(S(=O)(=O)NC2CCCCCC2)cc1 | 1.8 | i | / | 3 | 2 | 78*
CC(C)NC(=O)c1ccc(C2SCC(=O)N2Cc2ccccc2)cc1 (stereo not given) | 0.49 | i | -1 | 4 | 47 | 4
Cc1cccc(C(=O)Oc2ccc(/C=N/NC(=O)c3ccccc3O)cc2)c1 | -0.21 | i | 0 | 3 | 26 | 41
CCN(CC)c1ccc(NC(=S)Nc2ccc(F)cc2)cc1 | 0.49 | i | -1 | 4 | 23 | 5
c1cnc(SCCOc2cccc3ccccc23)nc1 | -0.69 | i | 2 | 1 | 3 | 76*
O=C(CSc1ccccc1C(=O)O)c1ccc([N+](=O)[O-])cc1 | -1 | i | 0 | 1 | -6 | 30
SMILES | Dynein transport | Autophagy HCS | bCat nuc transl | MT stabilizer | Lmaj promast | CHOP inhibitor
Cc1c(-c2ccc(F)cc2)nc(N)c(C#N)c1-c1cccs1 | 0.75 | i | 0 | 2 | -2 | 26
Cc1cnc(C(=O)OCC(=O)N2c3ccccc3NC(=O)C2(C)C)cn1 | -1.1 | i | -2 | 2 | 7 | 10
COc1ccc(NC(=O)CC2C(=O)N(c3ccc(Cl)cc3)C(=S)N2NC(=O)c2cccc(F)c2)cc1 (stereo not given) | 0.29 | i | 2 | 1 | 20 | 84*
CCOc1ccc(N2C(=O)CC(Sc3nc(C)cc(C)n3)C2=O)cc1 (stereo not given) | -1 | i | -2 | 2 | 3 | 21
Cc1cc(N2CCOCC2)ccc1/C=C1\SC(=O)N(C(C)C)C1=O | 1.2 | i | -2 | 3 | 5 | 56
N#Cc1ccc(-c2cccnc2)nc1SCc1ccc(Cl)c(Cl)c1 | -0.072 | i | 1 | 3 | 8 | 33
CSCCC1NC(=O)N(CC(=O)Nc2ccc(-c3ccccc3)cc2)C1=O (stereo not given) | -1.2 | / | -2 | / | / | -10
COc1ccc(OC)c(NC(=O)CCC(=O)N(Cc2ccc(OC)c(OC)c2)c2nccs2)c1 | 0.37 | i | 0 | 3 | -4 | 6
COc1ccc(Br)cc1/C(C)=N/NC1=NCCN1 | 0.44 | i | 1 | 1 | 52* | 11
O=C(Nc1ccccc1-c1ccccc1)NC1CC2CCCC(C1)N2CCc1ccccc1 (stereo not given) | 0.25 | i | -2 | 3 | 72* | 20
Cc1nc(NC(=O)c2ccco2)sc1-c1csc(Nc2ccc(Cl)cc2Cl)n1 | 0.39 | i | / | 4 | 74* | -39
COc1ccccc1C(=O)NCC(=O)N/N=C/c1cc(Br)ccc1OCc1ccccc1 | 0.21 | i | -2 | 5 | 18 | 40
Cc1ccc2nc(NC(=O)C3CCCN(S(=O)(=O)c4cccc5nonc45)C3)sc2c1 (stereo not given) | 0.7 | / | 1 | / | / | 36
COc1ccccc1NC(=O)c1ccc(NC(=O)CN2C(=O)CN(C)C2=O)cc1 | -0.061 | i | -2 | 2 | 2 | 1
O=C(NC(=S)Nc1ccccc1N1CCCCC1)c1cccs1 | -0.2 | i | 0 | 1 | 91* | 42
COc1ccc(-c2c[n+]3c(n2-c2ccc(C)cc2)CCCCC3)cc1 | 0.87 | / | 2 | / | / | 48
CCOC(=O)N1CCN(CC(O)COc2ccc(C)cc2C(C)(C)C)CC1 (stereo not given) | -0.56 | i | / | 3 | 98* | 58
COc1ccc2c(CC(=O)NCCN3C(=O)S/C(=C\c4cccnc4)C3=O)coc2c1 | 1.5 | i | 1 | 2 | 8 | 9
Nc1nc(-c2ccc(Cl)cc2)cc(C(F)(F)F)n1 | -0.62 | i | 0 | 2 | -9 | 58
